Reference: ChEMBL document CHEMBL1799956, “Convergent synthesis and biological evaluation of 2-amino-4-(3',4',5'-trimethoxyphenyl)-5-aryl thiazoles as microtubule targeting agents” (J Med Chem, 2011)

Key:
[1] = Inhibition of bovine brain tubulin polymerization after 20 mins by turbidimetric analysis; parameters: species or system Bos taurus
Outline: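 Purified tubulin at 10 μM was used for the assembly (polymerization) inhibition assay. IC50 is the concentration inhibiting assembly.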

[2] = system: MCF7; assay: Antiproliferative activity against human MCF7 cells assessed as growth inhibition after 72 hrs by MTT assay; format: functional, cell-based; settings: MCF7, 72 h
[3] = system: K562; assay: Antiproliferative activity against human K562 cells assessed as growth inhibition after 72 hrs by MTT assay; format: functional, cell-based; settings: K562, 72 h
[4] = system: A549; assay: Antiproliferative activity against human A549 cells assessed as growth inhibition after 72 hrs by MTT assay; format: functional, cell-based; settings: A549, 72 h
[5] = system: HeLa; assay: Antiproliferative activity against human HeLa cells assessed as growth inhibition after 72 hrs by MTT assay; format: functional, cell-based
[6] = system: HL-60; assay: Antiproliferative activity against human HL60 cells assessed as growth inhibition after 72 hrs by MTT assay; format: functional, cell-based; settings: HL-60, 72 h
[7] = species on record: Bos taurus; assay: Displacement of [3H]colchicine from bovine brain tubulin at 5 uM
Outline: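 [3H]colchicine binding inhibition with tubulin at 1 μM, [3H]colchicine at 5 μM and test compound at 5 μM.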

[8] = system: Jurkat; assay: Antiproliferative activity against human Jurkat cells assessed as growth inhibition after 72 hrs by MTT assay; format: functional, cell-based
[9] = system: HT-29; assay: Antiproliferative activity against human HT-29 cells assessed as growth inhibition after 72 hrs by MTT assay; format: functional, cell-based; settings: HT-29, 72 h
[10] = system: LoVo; assay: Fold resistance, ratio of IC50 for human doxorubicin-resistant LoVo cells overexpressing P-gp to IC50 for human LoVo cells; format: functional
Outline: (§1)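 Fold resistance taken as the ratio of IC50 in the resistant line to IC50 in the parental line, each IC50 from dose-response curves of at least three independent experiments.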

[11] = system: A549; assay: Fold resistance, ratio of IC50 for human taxol-resistant A549-T12 cells to IC50 for human A549 cells; format: functional
[12] = system: LoVo; assay: Antiproliferative activity against human LoVo cells assessed as growth inhibition after 72 hrs by MTT assay; format: functional, cell-based
[13] = Antiproliferative activity against human vinblastine-resistant CEM/VBL100 cells overexpressing P-gp assessed as growth inhibition after 72 hrs by MTT assay; format: functional, cell-based; settings: CEM/VBL100, 72 h
[14] = Antiproliferative activity against human taxol-resistant A549-T12 cells assessed as growth inhibition after 72 hrs by MTT assay; format: functional, cell-based; settings: A549, 72 h
[15] = system: LoVo; assay: Antiproliferative activity against human doxorubicin-resistant LoVo cells overexpressing P-gp assessed as growth inhibition after 72 hrs by MTT assay; format: functional, cell-based
[16] = system: CCRF-CEM; assay: Antiproliferative activity against human CEM cells assessed as growth inhibition after 72 hrs by MTT assay; format: functional, cell-based
[17] = system: CCRF-CEM; assay: Fold resistance, ratio of IC50 for human vinblastine-resistant CEM/VBL100 cells overexpressing P-gp to IC50 for human CEM cells; format: functional; outline: as §1
[18] = species on record: Bos taurus; assay: Ratio of combretastatin A-4 IC50 to compound IC50 for bovine brain tubulin

Structure (SMILES)	IC50 [1] [nM]	IC50 [2] [nM]	IC50 [3] [nM]	IC50 [4] [nM]	IC50 [5] [nM]	IC50 [6] [nM]	inhibition [7] [%]	IC50 [8] [nM]	IC50 [9] [nM]	Ratio IC50 [10]	Ratio IC50 [11]	IC50 [12] [nM]	IC50 [13] [nM]	IC50 [14] [nM]	IC50 [15] [nM]	IC50 [16] [nM]	Ratio IC50 [17]	Ratio IC50 [18]
COc1ccc(-c2sc(N)nc2-c2cc(OC)c(OC)c(OC)c2)cc1C	1100	58.7	67.6	305	2.6	4	72	21.5	24	–	–	–	–	–	–	–	–	–
COc1cc(-c2nc(N)sc2-c2ccccc2)cc(OC)c1OC	–	> 10000	8500	9600	3090	3640	–	3830	7920	–	–	–	–	–	–	–	–	–
COc1ccc(-c2sc(N)nc2-c2cc(OC)c(OC)c(OC)c2)cc1	1100	60.9	5.1	20.2	2.3	3.2	79	2.1	11.7	0.25	0.6	3.1	1.2	11.4	0.8	7.7	0.1	–
COc1ccc(-c2sc(N)nc2-c2cc(OC)c(OC)c(OC)c2)cc1OC	–	1170	829	1800	249	301	–	319	432	–	–	–	–	–	–	–	–	–
COc1cc(-c2nc(N)sc2-c2ccc(C)cc2)cc(OC)c1OC	440	280	58.7	42.8	0.73	3.9	88	3.9	12.4	–	–	–	–	–	–	–	–	3
CCOc1ccc(-c2sc(N)nc2-c2cc(OC)c(OC)c(OC)c2)cc1Cl	890	14.1	8.8	11.2	0.91	0.27	87	0.06	15.6	0.9	0.8	2	0.7	8.5	1.7	1.4	0.5	–
COc1cc(-c2nc(N)sc2-c2cc3ccccc3s2)cc(OC)c1OC	2000	47	19.6	16	2.8	0.9	86	0.6	19.1	–	–	–	–	–	–	–	–	–
CC[C@]1(O)C[C@@H]2CN(CCc3c([nH]c4ccccc34)[C@@](C(=O)OC)(c3cc4c(cc3OC)N(C)[C@H]3[C@@](O)(C(=O)OC)[C@H](OC(C)=O)[C@]5(CC)C=CCN6CC[C@]43[C@@H]65)C2)C1 [VINBLASTINE]	–	–	–	–	–	–	–	–	–	–	–	–	230	–	–	4.1	56.1	–
COc1cc(-c2nc(N)sc2-c2ccc3ccccc3c2)cc(OC)c1OC	740	51.2	22.1	3.8	1.6	2.7	94	3.3	23.9	–	–	–	–	–	–	–	–	–
COc1ccc(-c2sc(N)nc2-c2cc(OC)c(OC)c(OC)c2)cc1Cl	880	27.3	36.1	37.7	1.6	2.8	77	2.9	12.8	–	–	–	–	–	–	–	–	–
CCc1ccc(-c2sc(N)nc2-c2cc(OC)c(OC)c(OC)c2)cc1	1100	117	49.7	238	1	1.1	73	4.1	54.1	–	–	–	–	–	–	–	–	–
COc1cccc(-c2sc(N)nc2-c2cc(OC)c(OC)c(OC)c2)c1	–	476	728	2370	209	118	–	48.4	239	–	–	–	–	–	–	–	–	–
COc1cccc2c1C(=O)c1c(O)c3c(c(O)c1C2=O)C[C@@](O)(C(=O)CO)C[C@@H]3O[C@H]1C[C@H](N)[C@H](O)[C@H](C)O1 [DOXORUBICIN]	–	–	–	–	–	–	–	–	–	109.6	–	120	–	–	–	–	–	–
CC(=O)O[C@H]1C(=O)[C@@]2(C)[C@H]([C@H](OC(=O)c3ccccc3)[C@]3(O)C[C@H](OC(=O)[C@H](O)[C@@H](NC(=O)c4ccccc4)c4ccccc4)C(C)=C1C3(C)C)[C@]1(OC(C)=O)CO[C@@H]1C[C@@H]2O [PACLITAXEL]	–	–	–	7.2	–	–	–	–	–	–	10.4	–	–	75.2	–	–	–	–
COc1cc(-c2nc(N)sc2-c2ccc(C(F)(F)F)cc2)cc(OC)c1OC	4000	0.4	7.6	357	3.2	5.1	25	8.5	221	–	–	–	–	–	–	–	–	–
COc1ccc(-c2sc(N)nc2-c2cc(OC)c(OC)c(OC)c2)cc1F	1200	18.6	6	3.1	2	6.1	81	7.3	5.7	–	–	–	–	–	–	–	–	–
COc1cc(-c2nc(N)sc2-c2cccc3ccccc23)cc(OC)c1OC	–	> 10000	9030	6320	3860	8660	–	4690	> 10000	–	–	–	–	–	–	–	–	–
